Test results as given in ChEMBL document CHEMBL3091449, “Synthesis and antimicrobial profile of N-substituted imidazolium oximes and their monoquaternary salts against multidrug resistant bacteria” (2013).
≈ marks a conversion by molar mass, not a printed value.

How the values were obtained:
Format in all cases: functional
Enterobacter cloacae [1] = assay: Antibacterial activity against TEM-1/SHV-12 expressing Enterobacter cloacae isolate 306 after 18 to 24 hrs by two-fold broth microdilution assay
Pseudomonas aeruginosa [2] = assay: Antibacterial activity against GIM-1 expressing Pseudomonas aeruginosa isolate 197 after 18 to 24 hrs by two-fold broth microdilution assay
Outline: (§1)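 CLSI two-fold broth microdilution was used. Compounds were dissolved in DMSO, brought to 10 mg/mL in medium, then serially diluted in Mueller Hinton broth over 400–0.09 µg/mL. Overnight MHB cultures were diluted to 10^6 CFU/mL, and 10 µL was added per well. Plates were incubated 18–24 h at 37 °C, then 0.2 mg/mL INT was added for 30 min at 37 °C. MIC was the lowest concentration with no visible growth or pink colour, triplicate.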

Acinetobacter baumannii = assay: Antibacterial activity against SIM-1 expressing Acinetobacter baumannii isolate 170 after 18 to 24 hrs by two-fold broth microdilution assay
Outline: (§2)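 CLSI two-fold broth microdilution. Compounds dissolved in DMSO, 10 mg/mL stock, serially diluted to 400–0.09 µg/mL in Mueller Hinton broth. Wells inoculated with 10^6 CFU/mL bacteria and incubated 18–24 h at 37 °C. 0.2 mg/mL INT added for 30 min. MIC taken as the lowest concentration with no visible growth or pink colour. Triplicate.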

Escherichia coli [3] = assay: Antibacterial activity against TEM-1/SHV-12 expressing Escherichia coli isolate 237 after 18 to 24 hrs by two-fold broth microdilution assay; outline: as §2
[4] = test system: Stenotrophomonas maltophilia; assay: Antibacterial activity against […] expressing Stenotrophomonas maltophilia isolate 125 after 18 to 24 hrs by two-fold broth microdilution assay; outline: as §1
Aeromonas caviae [5] = assay: Antibacterial activity against […] expressing Aeromonas caviae isolate 258 after 18 to 24 hrs by two-fold broth microdilution assay; outline: as §1
Enterobacter cloacae [6] = assay: Antibacterial activity against CTX-15 expressing Enterobacter cloacae isolate 51 after 18 to 24 hrs by two-fold broth microdilution assay
Enterobacter cloacae [7] = assay: Antibacterial activity against TEM-1/CTX-M-15 expressing Enterobacter cloacae isolate 62 after 18 to 24 hrs by two-fold broth microdilution assay
Escherichia coli [8] = assay: Antibacterial activity against […] expressing Escherichia coli isolate 235 after 18 to 24 hrs by two-fold broth microdilution assay; outline: as §2
Escherichia coli [9] = assay: Antibacterial activity against […] expressing Escherichia coli isolate 4024 after 18 to 24 hrs by two-fold broth microdilution assay; outline: as §2
Aeromonas caviae [10] = assay: Antibacterial activity against TEM-1/CTX-M-15 expressing Aeromonas caviae isolate 260 after 18 to 24 hrs by two-fold broth microdilution assay; outline: as §1
Aeromonas hydrophila [11] = assay: Antibacterial activity against TEM-1/SHV-12 expressing Aeromonas hydrophila isolate 268 after 18 to 24 hrs by two-fold broth microdilution assay; outline: as §1
Klebsiella pneumoniae [12] = assay: Antibacterial activity against TEM-1/SHV-12 expressing Klebsiella pneumoniae isolate 303 after 18 to 24 hrs by two-fold broth microdilution assay; outline: as §1
Kluyvera intermedia = assay: Antibacterial activity against TEM-1/SHV-12/[…] expressing Enterobacter intermedius isolate 243 after 18 to 24 hrs by two-fold broth microdilution assay; outline: as §1
Klebsiella pneumoniae [13] = assay: Antibacterial activity against Klebsiella pneumoniae FNSST 011 after 18 to 24 hrs by two-fold broth microdilution assay; outline: as §1
Klebsiella pneumoniae [14] = assay: Antibacterial activity against Klebsiella pneumoniae FNSST 011 assessed as diameter of zone of inhibition at 250 ug/disc after 24 hrs by disc diffusion method; settings: FNSST 011, 24 h, read-out: DIZ
Outline: (§3)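 Bacteria were grown overnight at 37 °C in TSB to about 10^6 cfu/mL, and 100 µL was spread on Mueller Hinton agar. Sterile 6 mm discs were each loaded with 25 µL of a 10 mg/mL stock in 96% ethanol, giving 250 µg/disc. Ethanol served as the negative control. Plates were incubated 24 h at 37 °C. Inhibition zone diameter was measured including the disc, in triplicate, as mean ± SE.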

Aeromonas hydrophila [15] = assay: Antibacterial activity against Aeromonas hydrophila FNSST 014 assessed as diameter of zone of inhibition at 250 ug/disc after 24 hrs by disc diffusion method; settings: FNSST 014, 24 h, read-out: DIZ; outline: as §3
Enterococcus faecalis [16] = assay: Antibacterial activity against Enterococcus faecalis ATCC 29212 assessed as diameter of zone of inhibition at 250 ug/disc after 24 hrs by disc diffusion method; settings: ATCC 29212, 24 h, read-out: DIZ; outline: as §3
Pseudomonas aeruginosa [17] = assay: Antibacterial activity against Pseudomonas aeruginosa FNSST 982 after 18 to 24 hrs by two-fold broth microdilution assay; outline: as §1
Escherichia coli [18] = assay: Antibacterial activity against Escherichia coli FNSST 982 after 18 to 24 hrs by two-fold broth microdilution assay; outline: as §1
Enterococcus faecalis [19] = assay: Antibacterial activity against Enterococcus faecalis ATCC 29212 after 18 to 24 hrs by two-fold broth microdilution assay; outline: as §1
Candida albicans = assay: Antifungal activity against Candida albicans ATCC 10231 assessed as diameter of zone of inhibition at 250 ug/disc after 48 hrs by disc diffusion method; settings: ATCC 10231, 48 h, read-out: DIZ
Outline: (§4)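 Fungi were grown overnight at 30 °C in Sabouraud dextrose broth to 10^4 cfu/mL, and 100 µL was spread on Sabouraud dextrose agar. 6 mm discs carried 250 µg (25 µL of a 10 mg/mL stock in 96% ethanol), with ethanol as the negative control. Incubation was at 30 °C for 48 h (yeast) or 72 h (molds). Zone diameter was read including the disc, in triplicate, mean ± SE.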

Clostridium perfringens [20] = assay: Antibacterial activity against Clostridium perfringens FNSST 4999 after 18 to 24 hrs by two-fold broth microdilution assay; outline: as §2
Talaromyces funiculosus = assay: Antifungal activity against Penicillium funiculosum FNSST 3724 assessed as diameter of zone of inhibition at 250 ug/disc after 72 hrs by disc diffusion method; settings: FNSST 3724, 72 h, read-out: DIZ; outline: as §4
Clostridium perfringens [21] = assay: Antibacterial activity against Clostridium perfringens FNSST 4999 assessed as diameter of zone of inhibition at 250 ug/disc after 24 hrs by disc diffusion method; settings: FNSST 4999, 24 h, read-out: DIZ
Outline: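 Disc diffusion per CLSI: 100 µL of 10^6 cfu/mL bacterial suspension spread on Mueller Hinton agar. 6 mm discs loaded with 25 µL of 10 mg/mL compound stock in 96% ethanol (250 µg/disc); ethanol as negative control. Incubated 24 h at 37 °C. Inhibition zone diameter measured in mm including the disc, triplicate, reported as mean ± SE.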

Bacillus cereus [22] = assay: Antibacterial activity against Bacillus cereus ATCC 11778 after 18 to 24 hrs by two-fold broth microdilution assay; outline: as §1
Escherichia coli [23] = assay: Antibacterial activity against Escherichia coli FNSST 982 assessed as diameter of zone of inhibition at 250 ug/disc after 24 hrs by disc diffusion method; settings: FNSST 982, 24 h, read-out: DIZ; outline: as §3
Staphylococcus aureus [24] = assay: Antibacterial activity against Staphylococcus aureus ATCC 25923 assessed as diameter of zone of inhibition at 250 ug/disc after 24 hrs by disc diffusion method; settings: ATCC 25923, 24 h, read-out: DIZ; outline: as §3
Aeromonas hydrophila [25] = assay: Antibacterial activity against Aeromonas hydrophila FNSST 014 after 18 to 24 hrs by two-fold broth microdilution assay; outline: as §1
Bacillus cereus [26] = assay: Antibacterial activity against Bacillus cereus ATCC 11778 assessed as diameter of zone of inhibition at 250 ug/disc after 24 hrs by disc diffusion method; settings: ATCC 11778, 24 h, read-out: DIZ; outline: as §3
Staphylococcus aureus [27] = assay: Antibacterial activity against Staphylococcus aureus ATCC 25923 after 18 to 24 hrs by two-fold broth microdilution assay; outline: as §1
Pseudomonas aeruginosa [28] = assay: Antibacterial activity against Pseudomonas aeruginosa FNSST 982 assessed as diameter of zone of inhibition at 250 ug/disc after 24 hrs by disc diffusion method; settings: FNSST 982, 24 h, read-out: DIZ; outline: as §3
Aspergillus fumigatus = assay: Antifungal activity against Aspergillus fumigatus FNSST 3833 assessed as diameter of zone of inhibition at 250 ug/disc after 72 hrs by disc diffusion method; settings: FNSST 3833, 72 h, read-out: DIZ; outline: as §4

SMILES	MIC (Enterobacter cloacae [1]) [µg/mL]	MIC (Pseudomonas aeruginosa [2]) [µg/mL]	MIC (Acinetobacter baumannii) [µg/mL]	MIC (Escherichia coli [3]) [µg/mL]	MIC [4] [µg/mL]	MIC (Aeromonas caviae [5]) [µg/mL]	MIC (Enterobacter cloacae [6]) [µg/mL]	MIC (Enterobacter cloacae [7]) [µg/mL]	MIC (Escherichia coli [8]) [µg/mL]	MIC (Escherichia coli [9]) [µg/mL]	MIC (Aeromonas caviae [10]) [µg/mL]	MIC (Aeromonas hydrophila [11]) [µg/mL]	MIC (Klebsiella pneumoniae [12]) [µg/mL]	MIC (Kluyvera intermedia) [µg/mL]	also measured
CC(C)(O/N=C(\C(=O)N[C@@H]1C(=O)N2C(C(=O)[O-])=C(C[n+]3ccccc3)CS[C@H]12)c1csc(N)n1)C(=O)O [CEFTAZIDIME]	> 256	256 (≈ 468 µM)	> 256	8 (≈ 14.6 µM)	128 (≈ 234 µM)	4 (≈ 7.32 µM)	16 (≈ 29.3 µM)	> 256	64 (≈ 117 µM)	16 (≈ 29.3 µM)	128 (≈ 234 µM)	64 (≈ 117 µM)	128 (≈ 234 µM)	8 (≈ 14.6 µM)	–
O=C(O)c1cn(C2CC2)c2cc(N3CCNCC3)c(F)cc2c1=O [CIPROFLOXACIN]	–	> 4	0.5 (≈ 1.51 µM)	–	–	0.5 (≈ 1.51 µM)	–	–	–	–	1 (≈ 3.02 µM)	2 (≈ 6.04 µM)	2 (≈ 6.04 µM)	0.5 (≈ 1.51 µM)	–
C[C@@H](O)[C@H]1C(=O)N2C(C(=O)O)=C(S[C@@H]3CN[C@H](C(=O)N(C)C)C3)[C@H](C)[C@H]12 [MEROPENEM]	0.25 (≈ 0.652 µM)	> 8	16 (≈ 41.7 µM)	1 (≈ 2.61 µM)	128 (≈ 334 µM)	0.125 (≈ 0.326 µM)	0.25 (≈ 0.652 µM)	0.5 (≈ 1.3 µM)	0.12 (≈ 0.313 µM)	0.12 (≈ 0.313 µM)	1 (≈ 2.61 µM)	0.06 (≈ 0.156 µM)	0.12 (≈ 0.313 µM)	0.12 (≈ 0.313 µM)	–
NC[C@H]1O[C@H](O[C@H]2[C@H](O)[C@@H](O[C@H]3O[C@H](CO)[C@@H](O)[C@H](N)[C@H]3O)[C@H](N)C[C@@H]2N)[C@H](N)C[C@@H]1O [TOBRAMYCIN]	16 (≈ 34.2 µM)	16 (≈ 34.2 µM)	16 (≈ 34.2 µM)	64 (≈ 137 µM)	8 (≈ 17.1 µM)	32 (≈ 68.4 µM)	> 32	32 (≈ 68.4 µM)	16 (≈ 34.2 µM)	32 (≈ 68.4 µM)	32 (≈ 68.4 µM)	16 (≈ 34.2 µM)	2 (≈ 4.28 µM)	> 32	–
O/N=C/c1nccn1-c1ccccc1	–	–	–	–	–	–	–	–	–	–	–	–	–	–	MIC (Klebsiella pneumoniae [13]): 100 µg/mL (≈ 534 µM); zone of inhibition at 250 µg/disc (Klebsiella pneumoniae [14]): 17.2 mm; zone of inhibition at 250 µg/disc (Aeromonas hydrophila [15]): 17.7 mm; zone of inhibition at 250 µg/disc (Enterococcus faecalis [16]): 15.7 mm; MIC (Pseudomonas aeruginosa [17]): 25 µg/mL (≈ 134 µM); MIC (Escherichia coli [18]): 50 µg/mL (≈ 267 µM); MIC (Enterococcus faecalis [19]): 6.25 µg/mL (≈ 33.4 µM); zone of inhibition at 250 µg/disc (Candida albicans): 16.4 mm; MIC (Clostridium perfringens [20]): 100 µg/mL (≈ 534 µM); zone of inhibition at 250 µg/disc (Talaromyces funiculosus): 17.9 mm; zone of inhibition at 250 µg/disc (Clostridium perfringens [21]): 16.5 mm; MIC (Bacillus cereus [22]): 50 µg/mL (≈ 267 µM); zone of inhibition at 250 µg/disc (Escherichia coli [23]): 17.8 mm; zone of inhibition at 250 µg/disc (Staphylococcus aureus [24]): 10.1 mm; MIC (Aeromonas hydrophila [25]): 50 µg/mL (≈ 267 µM); zone of inhibition at 250 µg/disc (Bacillus cereus [26]): 15.4 mm; MIC (Staphylococcus aureus [27]): 100 µg/mL (≈ 534 µM); zone of inhibition at 250 µg/disc (Pseudomonas aeruginosa [28]): 15.8 mm; zone of inhibition at 250 µg/disc (Aspergillus fumigatus): 19.5 mm
